Source: PMC10016935 (RSC Advances, 2023)
Like-named read-outs stand apart in the source and are kept apart here. Blank lines part the entries; values can stand above or below the compound they belong to.

Experiments:
HSV-1 [1] = experiment: HSV replication inhibition assay, HSV-1 in Vero cells; format: cell-based, herpes simplex virus-1; settings: for EC50: read-out: HSV-1 EC50 (μM) ± SD; for Selectivity CC50/EC50: Vero CC50 / HSV-1 EC50
Procedure, shortened: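 Confluent Vero monolayers (24-well) got compound in PBS with 2% newborn calf serum and 2 mM L-glutamine, in duplicate, plus clinical-isolate virus at 2 × 10^4 PFU per well, for 1 h at 37 °C. Washed, then compound in DMEM for 24 h. Non-toxic wells (phase-contrast check) were titred by plaque assay (methanol, Giemsa). EC50 used serial dilutions in 96-well format, three-parameter fit, bottom zero.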

Cytotoxicity assay = format: cell-based; settings: African green monkey, Vero cells
Procedure, shortened: (§1)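 Vero cells in 96-well plates in DMEM with 3% bovine growth serum and 3% newborn calf serum. Serial compound dilutions in medium with 1% DMSO were added 24 h after plating, in duplicate. After 24 or 48 h, MTS was added for 90 min and A490 read. CC50 came from a four-parameter variable-slope fit with bottom fixed at zero.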

Vero cells = experiment: Cytotoxicity assay; format: cell-based; settings: read-out: Vero CC50 (μM) ± SD, 48 h, MTS, 2 to 4 independent runs
Procedure, shortened: as §1

[2] = system: mutant of HSV-1 resistant to acyclovir (TK−); experiment: Replication inhibition of acyclovir-resistant HSV-1 mutant; format: cell-based, herpes simplex virus-1; settings: Fig. 2C
HSV-1 [3] = settings: read-out: EC50 HSV-1; cell-based antiviral activity; cited from earlier work
HSV-2 = settings: read-out: EC50 HSV-2; cell-based antiviral activity; cited from earlier work

Structure (SMILES): Cc1cc(O)c(=O)c(O)cc1C(=O)N1CCc2cc(C3CCCCC3)ccc2C1 [compound 64, 4-(6-Cyclohexyl-1,2,3,4-tetrahydroisoquinoline-2-carbonyl)-2,7-dihydroxy-5-methylcyclohepta-2,4,6-trien-1-one]
EC50 (HSV-1 [1]; Human alphaherpesvirus 1, Vero): 0.072 ± 0.021 µM | Selectivity CC50/EC50 (HSV-1 [1]; listed as C00065): 1050 | CC50 at 48 h (Cytotoxicity assay): 75.7 ± 5.3 µM

Structure (SMILES): Cc1cc(O)c(=O)c(O)cc1C(=O)Nc1ccc2ccc3cccc4ccc1c2c34 [compound 63, 4,6-Dihydroxy-2-methyl-5-oxo-N-(pyren-1-yl)cyclohepta-1,3,6-triene-1-carboxamide]
EC50 (HSV-1 [1]; Human alphaherpesvirus 1, Vero): 0.244 ± 0.097 µM | CC50 at 48 h (Cytotoxicity assay): 74.2 ± 8.7 µM

Structure (SMILES): Nc1nc2c(ncn2COCCO)c(=O)[nH]1 [acyclovir]
inhibition of wild-type HSV-1 (HSV-1 [1]; wild-type virus, Fig. 2C): inhibited only the wild-type virus | inhibition of ACV-resistant HSV-1 [2]: inhibited only the wild-type virus | EC50 (HSV-1 [3]): 170 nM | EC50 (HSV-2): 1400 nM

Now from value to compound, other results behind:

EC50 (HSV-1 [1]; Vero cells, 3 to 4 independent runs): 0.306 ± 0.016 µM
Structure (SMILES): Cc1cc(O)c(=O)c(O)cc1C(=O)NCC1(c2ccc(C(C)C)cc2)CCCC1 [compound 65, Dihydroxy-N-((1-(4-isopropylphenyl)cyclopentyl)methyl)-2-methyl-5-oxocyclohepta-1,3,6-triene-1-carboxamide]
Selectivity CC50/EC50 (HSV-1 [1]): 302 | CC50 (Vero cells): 92.5 ± 7.5 µM

EC50 (HSV-1 [1]; Human alphaherpesvirus 1, Vero): 0.296 ± 0.054 µM
Structure (SMILES): Cc1cc(O)c(=O)c(O)cc1C(=O)N1CCC2(CC1)C1CC3CC(C1)CC2C3 [compound 66, 2,7-Dihydroxy-4-methyl-5-(spiro[adamantane-2,4′-piperidine]-1′-carbonyl)cyclohepta-2,4,6-trien-1-one]
CC50 at 48 h (Cytotoxicity assay): 23.7 ± 3.8 µM
